Data reported in ChEMBL document CHEMBL1121614, “Synthesis and antiallergy activity of 4-oxopyrano[3,2-b]indoles” (1980).
The source made the active and inactive calls. The rule behind the calls is not given here.

What was measured:
[1] = test system: Rattus norvegicus; test: Inhibition of rat passive cutaneous anaphylaxis at 5.0 mg/kg dose after peroral administration; type: functional; details: route oral
Procedure, shortened: (§1)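 Rats were sensitized by intradermal injection of antiserum dilutions at several back sites. Drug was suspended in 1% gum tragacanth in saline and given po or ip 10–15 min before challenge with iv ovalbumin (1 mg in 1 mL saline with 0.25% Evans blue). At 30 min the wheal's mean orthogonal diameter was measured. Diameter was plotted against antiserum level and extrapolated to zero. Five rats per group.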

[2] = test system: Rattus norvegicus; test: Inhibition of rat passive cutaneous anaphylaxis at 1.0 mg/kg dose after intraperitoneal administration; type: functional; details: ip; procedure, shortened: as §1
[3] = test system: Rattus norvegicus; test: Inhibition of rat passive cutaneous anaphylaxis at 5.0 mg/kg dose after intraperitoneal administration; type: functional; details: ip; procedure, shortened: as §1
[4] = test system: Rattus norvegicus; test: The compound was tested for inhibition of rat passive cutaneous anaphylaxis at 10 mg/kg dose after intraperitoneal administration; type: functional; details: ip
[5] = test system: Rattus norvegicus; test: The compound was tested for inhibition of rat passive cutaneous anaphylaxis at 2.0 mg/kg dose after peroral administration; type: functional; details: route oral; procedure, shortened: as §1
[6] = test system: Rattus norvegicus; test: The compound was tested for inhibition of rat passive cutaneous anaphylaxis at 1 mg/kg dose after iv administration; type: functional
Procedure, shortened: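 Rat PCA by the iv route. Antiserum dilutions were injected intradermally on the back 48 h before iv challenge with 1 mg ovalbumin in 1 mL saline plus 0.25% Evans blue. Compound was dissolved, if needed, in slight molar excess NaHCO3 and diluted into the antigen solution. Wheal diameter was read at 30 min and extrapolated to zero antiserum by least squares. Groups of five.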

[7] = test system: Rattus norvegicus; test: The compound was tested for inhibition of rat passive cutaneous anaphylaxis at 2.0 mg/kg dose after intraperitoneal administration; type: functional; details: ip
[8] = test system: Rattus norvegicus; test: The compound was tested for inhibition of rat passive cutaneous anaphylaxis at 5.0 mg/kg dose after peroral administration; O means inactive; type: functional, organism-based; design: dose 5 mg/kg; procedure, shortened: as §1
[9] = test system: Rattus norvegicus; test: The compound was tested for inhibition of rat passive cutaneous anaphylaxis at 1.0 mg/kg dose after peroral administration; type: functional; details: route oral; procedure, shortened: as §1

Row | Compound | inhibition in vivo at 5 mg/kg [1] [%] | inhibition in vivo at 1 mg/kg [2] [%] | inhibition in vivo at 5 mg/kg [3] [%] | other results
1 | Cn1c2ccccc2c2oc(-c3nn[nH]n3)cc(=O)c21 | 39 | 87 | 100 | –
2 | Cc1ccc2c(c1)c1oc(C(=O)Nc3nn[nH]n3)cc(=O)c1n2C | 0 | 33 | 100 | –
3 | CCn1c2ccccc2c2oc(C(=O)Nc3nn[nH]n3)cc(=O)c21 | 1 | 12 | 100 | –
4 | O=C1c2ccccc2S(=O)(=O)c2cc(-c3nn[nH]n3)ccc21 [DOXANTRAZOLE] | 50 | 33 | – | inhibition in vivo at 10 mg/kg [4]: 97%
5 | CCn1c2ccccc2c2oc(C(=O)O)cc(=O)c21 | – | 0 | – | inhibition in vivo at 2 mg/kg [5]: 22%; inhibition in vivo at 1 mg/kg [6]: 100%
6 | O=C(Nc1nn[nH]n1)c1cc(=O)c2c(o1)c1ccccc1n2-c1ccccc1 | 7 | – | 0 | –
7 | Cn1c2c([N+](=O)[O-])cc([N+](=O)[O-])cc2c2oc(C(=O)O)cc(=O)c21 | 0 | – | 0 | –
8 | Cn1c2ccc(Cl)cc2c2oc(C(=O)O)cc(=O)c21 | 2 | – | 23 | –
9 | Cn1c2c([N+](=O)[O-])cc([N+](=O)[O-])cc2c2oc(C(=O)Nc3nn[nH]n3)cc(=O)c21 | – | – | 48 | –
10 | O=C(O)c1cc(=O)c2c(OCC(O)COc3cccc4oc(C(=O)O)cc(=O)c34)cccc2o1 [CROMOLYN SODIUM] | – | – | – | inhibition in vivo at 10 mg/kg [4]: 89%; inhibition in vivo at 2 mg/kg [7]: 50%; inhibition [8]: inactive
11 | O=c1cc(-c2nn[nH]n2)oc2c3ccccc3n(-c3ccccc3)c12 | 32 | 61 | 100 | –
12 | CCn1c2ccccc2c2oc(-c3nn[nH]n3)cc(=O)c21 | 70 | 100 | 100 | –
13 | Cn1c2ccc(Cl)cc2c2oc(C(=O)Nc3nn[nH]n3)cc(=O)c21 | 6 | 38 | 100 | –
14 | Cn1c2ccc(Cl)cc2c2oc(-c3nn[nH]n3)cc(=O)c21 | 33 | 46 | 100 | –
15 | Cn1c2ccccc2c2oc(C(=O)Nc3nn[nH]n3)cc(=O)c21 | 0 | 28 | 100 | –
16 | Cn1c2ccc([N+](=O)[O-])cc2c2oc(C(=O)O)cc(=O)c21 | 0 | 1 | 100 | –
17 | Cc1ccc2c(c1)c1oc(-c3nn[nH]n3)cc(=O)c1n2C | 56 | 25 | 100 | –
18 | Cc1ccc2c(c1)c1oc(C(=O)O)cc(=O)c1n2C | – | 18 | – | inhibition in vivo at 2 mg/kg [5]: 11%
19 | Cn1c2ccccc2c2oc(C(=O)O)cc(=O)c21 | 96 | 30 | 100 | –
20 | Cn1c2ccc([N+](=O)[O-])cc2c2oc(C(=O)Nc3nn[nH]n3)cc(=O)c21 | – | 42 | 100 | inhibition in vivo at 1 mg/kg [9]: 15%
21 | O=C(O)c1cc(=O)c2c(o1)c1ccccc1n2-c1ccccc1 | – | 13 | – | inhibition in vivo at 2 mg/kg [5]: 0%; inhibition in vivo at 1 mg/kg [6]: 100%
